Source: ChEMBL document CHEMBL1124792, “Synthesis and structure-activity relationships of 5-substituted 6,8-difluoroquinolones, including sparfloxacin, a new quinolone antibacterial agent with improved potency” (1990)
In brackets after ≈: the same amount, converted by molar mass.

Tests used:
Type in all cases: functional
Staphylococcus aureus = test: In vitro antibacterial activity against Staphylococcus aureus 209P JC-1
Procedure, shortened: (§1)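 Two-fold agar dilution MIC on Mueller-Hinton agar (pH 7.4), following the Japan Society of Chemotherapy MIC Committee method. Inoculum was about 10⁶ CFU, and growth was read after 20 h at 37 °C. MIC is reported in µg/mL.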

Escherichia coli = test: In vitro antibacterial activity against Escherichia coli NIHJ JC-2; procedure, shortened: as §1
Pseudomonas aeruginosa = test: In vitro antibacterial activity against Pseudomonas aeruginosa 12; procedure, shortened: as §1

Structure (SMILES)	MIC (Staphylococcus aureus)	MIC (Escherichia coli)	MIC (Pseudomonas aeruginosa)
CN1CCN(c2c(F)c(OCc3ccccc3)c3c(=O)c(C(=O)O)cn(C4CC4)c3c2F)CC1	6.25 µg/mL (≈ 13.3 µM)	1.56 µg/mL (≈ 3.32 µM)	6.25 µg/mL (≈ 13.3 µM)
CC1CN(c2c(F)c(N)c3c(=O)c(C(=O)O)cn(C4CC4)c3c2F)CCN1C (stereo not drawn)	0.05 µg/mL (≈ 0.127 µM)	0.0063 µg/mL (≈ 0.0161 µM)	0.39 µg/mL (≈ 0.994 µM)
CNc1c(F)c(N2CCN(C)CC2)c(F)c2c1c(=O)c(C(=O)O)cn2C1CC1	0.78 µg/mL (≈ 1.99 µM)	0.1 µg/mL (≈ 0.255 µM)	1.56 µg/mL (≈ 3.98 µM)
Nc1c(F)c(N2CCNC(CO)C2)c(F)c2c1c(=O)c(C(=O)O)cn2C1CC1 (stereo not drawn)	0.05 µg/mL (≈ 0.127 µM)	0.025 µg/mL (≈ 0.0634 µM)	0.2 µg/mL (≈ 0.507 µM)
O=C(O)c1cn(C2CC2)c2c(F)c(N3CCNCC3)c(F)c(Cl)c2c1=O	0.1 µg/mL (≈ 0.261 µM)	0.0125 µg/mL (≈ 0.0326 µM)	0.39 µg/mL (≈ 1.02 µM)
CN1CCN(c2c(F)c(Br)c3c(=O)c(C(=O)O)cn(C4CC4)c3c2F)CC1	0.39 µg/mL (≈ 0.882 µM)	0.05 µg/mL (≈ 0.113 µM)	0.78 µg/mL (≈ 1.76 µM)
C[C@@H]1NCCN(c2c(F)c(N)c3c(=O)c(C(=O)O)cn(C4CC4)c3c2F)[C@@H]1C (relative stereo)	0.025 µg/mL (≈ 0.0637 µM)	0.0125 µg/mL (≈ 0.0319 µM)	0.78 µg/mL (≈ 1.99 µM)
CN1CCN(c2c(F)c(NCc3ccccc3)c3c(=O)c(C(=O)O)cn(C4CC4)c3c2F)CC1	0.78 µg/mL (≈ 1.66 µM)	0.78 µg/mL (≈ 1.66 µM)	3.13 µg/mL (≈ 6.68 µM)
CN1CCN(c2c(F)c(N(C)C)c3c(=O)c(C(=O)O)cn(C4CC4)c3c2F)CC1	25 µg/mL (≈ 61.5 µM)	3.13 µg/mL (≈ 7.7 µM)	50 µg/mL (≈ 123 µM)
C[C@@H]1CN(c2c(F)c(N)c3c(=O)c(C(=O)O)cn(C4CC4)c3c2F)CCN1	0.05 µg/mL (≈ 0.132 µM)	0.0125 µg/mL (≈ 0.033 µM)	0.2 µg/mL (≈ 0.529 µM)
C[C@@H]1CN(c2c(F)c(Cl)c3c(=O)c(C(=O)O)cn(C4CC4)c3c2F)C[C@H](C)N1	0.2 µg/mL (≈ 0.486 µM)	0.025 µg/mL (≈ 0.0607 µM)	0.78 µg/mL (≈ 1.89 µM)
O=C(O)c1cn(C2CC2)c2c(F)c(N3CCNCC3)c(F)c(O)c2c1=O	0.2 µg/mL (≈ 0.547 µM)	0.025 µg/mL (≈ 0.0684 µM)	0.39 µg/mL (≈ 1.07 µM)
COc1ccc(CSc2c(F)c(N3CCN(C)CC3)c(F)c3c2c(=O)c(C(=O)O)cn3C2CC2)cc1	100 µg/mL (≈ 194 µM)	12.5 µg/mL (≈ 24.2 µM)	> 100 µg/mL
C[C@@H]1CN(c2c(F)c(N)c3c(=O)c(C(=O)O)cn(C4CC4)c3c2F)[C@@H](C)CN1	0.78 µg/mL (≈ 1.99 µM)	0.39 µg/mL (≈ 0.994 µM)	3.13 µg/mL (≈ 7.98 µM)
CN1CCN(c2c(F)c(-n3cccc3)c3c(=O)c(C(=O)O)cn(C4CC4)c3c2F)CC1	3.13 µg/mL (≈ 7.31 µM)	0.39 µg/mL (≈ 0.91 µM)	12.5 µg/mL (≈ 29.2 µM)
CN1CCN(c2c(F)c(O)c3c(=O)c(C(=O)O)cn(C4CC4)c3c2F)CC1	0.2 µg/mL (≈ 0.527 µM)	0.05 µg/mL (≈ 0.132 µM)	0.78 µg/mL (≈ 2.06 µM)

Continued by falling MIC (Staphylococcus aureus), values first:

MIC (Staphylococcus aureus)	MIC (Escherichia coli)	MIC (Pseudomonas aeruginosa)	Structure (SMILES)
25 µg/mL (≈ 63.6 µM)	0.2 µg/mL (≈ 0.508 µM)	12.5 µg/mL (≈ 31.8 µM)	COc1c(F)c(N2CCN(C)CC2)c(F)c2c1c(=O)c(C(=O)O)cn2C1CC1
6.25 µg/mL (≈ 13.9 µM)	0.05 µg/mL (≈ 0.111 µM)	0.78 µg/mL (≈ 1.74 µM)	CN(C)CCNc1c(F)c(N2CCN(C)CC2)c(F)c2c1c(=O)c(C(=O)O)cn2C1CC1
3.13 µg/mL (≈ 7.92 µM)	0.39 µg/mL (≈ 0.986 µM)	12.5 µg/mL (≈ 31.6 µM)	CN1CCN(c2c(F)c(S)c3c(=O)c(C(=O)O)cn(C4CC4)c3c2F)CC1
3.13 µg/mL (≈ 7.64 µM)	0.2 µg/mL (≈ 0.488 µM)	12.5 µg/mL (≈ 30.5 µM)	CSc1c(F)c(N2CCN(C)CC2)c(F)c2c1c(=O)c(C(=O)O)cn2C1CC1
0.39 µg/mL (≈ 0.923 µM)	0.05 µg/mL (≈ 0.118 µM)	0.78 µg/mL (≈ 1.85 µM)	CN1CCN(c2c(F)c(NCCO)c3c(=O)c(C(=O)O)cn(C4CC4)c3c2F)CC1
0.39 µg/mL (≈ 0.986 µM)	0.05 µg/mL (≈ 0.126 µM)	1.56 µg/mL (≈ 3.95 µM)	C[C@@H]1CN(c2c(F)c(F)c3c(=O)c(C(=O)O)cn(C4CC4)c3c2F)C[C@H](C)N1 [ORBIFLOXACIN]
0.39 µg/mL (≈ 1.02 µM)	0.05 µg/mL (≈ 0.131 µM)	0.78 µg/mL (≈ 2.05 µM)	CN1CCN(c2c(F)c(F)c3c(=O)c(C(=O)O)cn(C4CC4)c3c2F)CC1
0.2 µg/mL (≈ 0.508 µM)	0.025 µg/mL (≈ 0.0636 µM)	0.78 µg/mL (≈ 1.98 µM)	C[C@@H]1CN(c2c(F)c(O)c3c(=O)c(C(=O)O)cn(C4CC4)c3c2F)C[C@H](C)N1
0.2 µg/mL (≈ 0.503 µM)	0.025 µg/mL (≈ 0.0628 µM)	0.78 µg/mL (≈ 1.96 µM)	CN1CCN(c2c(F)c(Cl)c3c(=O)c(C(=O)O)cn(C4CC4)c3c2F)CC1
0.05 µg/mL (≈ 0.119 µM)	0.1 µg/mL (≈ 0.237 µM)	1.56 µg/mL (≈ 3.7 µM)	CN(C)CC1CN(c2c(F)c(N)c3c(=O)c(C(=O)O)cn(C4CC4)c3c2F)CCN1 (stereo not drawn)
